From ChEMBL document CHEMBL1158078, “Integerrimides A and B, cyclic heptapeptides from the latex of Jatropha integerrima” (J Nat Prod, 2006)
Values after ≈ are worked out from the molar mass of the structure shown. Active and inactive are the calls of the source. No cut-off for these calls is given here. Residues, ends and D or L forms follow the SMILES beside them.

Key:
[1] = test system: Mycobacterium tuberculosis; assay: Antimycobacterial activity
Human alphaherpesvirus 1 [2] = assay: Antiviral activity against HSV1 ATCC VR260 by colorimetry; format: functional, organism-based
Summary of the method: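 HSV-1 strain ATCC VR 260; colorimetric method; compounds tested at 50 μg/mL; acyclovir as positive control.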

Candida albicans [3] = assay: Antimicrobial activity against Candida albicans ATCC 90028 by tetrazolium/formazan assay; format: functional, organism-based
Summary of the method: (§1)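 Candida albicans ATCC 90028 tested by tetrazolium/formazan assay; compounds at 50 μg/mL.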

Capan-2 = assay: Inhibition of cell migration of human Capan 2 cells at 50 uM after 20 h by scratch migration assay; settings: Capan-2, 20 h
Homo sapiens = species on record: Homo sapiens; assay: Effect on cell viability of human Capan II cells assessed as cell morphology changes at 50 uM after 20 h
IPC-298 [4] = assay: Antiproliferative activity against human IPC298 cells assessed as cell density at 50 uM after 2 days; format: functional
Summary of the method: (§2)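 IPC-298 melanoma cells grown in DMEM/Ham's F12 with stabilized L-glutamine, 10% heat-inactivated FCS, penicillin/streptomycin. Plated at 100 000 cells per cm², cultured with or without compound (10 and 50 μM) for 2 days. Viable cells counted on phase-contrast digital pictures as cells per 0.36 mm². Debris and apoptotic nuclei judged by microscopy.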

IPC-298 [5] = assay: Cytotoxicity against human IPC298 cells assessed as apoptotic cell nuclei level at 50 uM after 2 days; format: functional, cell-based
Summary of the method: as §2

[6] = Toxicity against chicken medulla neurons assessed as effect on cell viability at 50 uM after 24 hrs; parameters: species or system Gallus gallus
[7] = Toxicity against E7 chicken spinal cord neurons assessed as effect on cell viability at 50 uM after 2 days; parameters: species or system Gallus gallus; settings: 48 h
Candida albicans [8] = assay: Antimicrobial activity against Candida albicans ATCC 90028 at 50 ug/mL by tetrazolium/formazan assay; format: functional, organism-based
Summary of the method: as §1

Human alphaherpesvirus 1 [9] = assay: Antiviral activity against HSV1 ATCC VR260 at 50 ug/mL by colorimetry; format: functional, organism-based
Summary of the method: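 Against HSV-1 strain ATCC VR 260, colorimetric method; compounds at 50 μg/mL; acyclovir as positive control.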

IPC-298 [10] = assay: Cytotoxicity against human IPC298 cells assessed as cell debris level at 50 uM after 2 days; format: functional, cell-based
Summary of the method: as §2

Gallus gallus [11] = species on record: Gallus gallus; assay: Inhibition of neurite outgrowth in E7 chicken spinal cord neurons at 50 uM after 2 days; format: functional
Summary of the method: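 Spinal cord (anterior) from 7-day chicken embryos dissociated with trypsin/DNAseI at 37 °C for 20 min, washed in HEPES-buffered medium. 50 000 cells plated per 1 cm² on polylysine/fibronectin coating in HBM with 10% FCS at 37 °C, no CO₂. Cultured with or without compound (10 or 50 μM) for 2 days; neurites scored by phase-contrast microscopy.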

Plasmodium falciparum = assay: Antimalarial activity against multidrug-resistant Plasmodium falciparum K1 at 10 ug/mL; format: functional, organism-based
Summary of the method: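 P. falciparum K1 maintained in continuous culture; in vitro activity quantified by microculture radioisotope technique; compounds tested at 10 μg/mL.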

Gallus gallus [12] = species on record: Gallus gallus; assay: Inhibition of blebbistatin-induced neurite outgrowth in chicken medulla neurons at 50 uM after 24 hrs; format: functional

**Q.** With NC[C@H]1O[C@H](O[C@H]2[C@H](O)[C@@H](O[C@H]3O[C@H](CO)[C@@H](O)[C@H](N)[C@H]3O)[C@H](N)C[C@@H]2N)[C@H](O)[C@@H](O)[C@@H]1O [KANAMYCIN] as the compound, how does the MIC [1] read?
**A.** Its MIC is 2.5 µg/mL (≈ 5.16 µM).

**Q.** Which MIC [1] does the source give for NNC(=O)c1ccncc1 [ISONIAZID] here?
**A.** The MIC was 0.1 µg/mL (≈ 0.729 µM).

**Q.** Which IC50 (Human alphaherpesvirus 1 [2]) does the source give for Nc1nc2c(ncn2COCCO)c(=O)[nH]1 [ACYCLOVIR] here?
**A.** The IC50 was 0.5 µg/mL (≈ 2.22 µM).

**Q.** For C[C@@H]1[C@H](O)[C@@H](C)/C=C/C=C/C=C/C=C/C=C/C=C/C=C/[C@H](O[C@@H]2O[C@H](C)[C@@H](O)[C@H](N)[C@@H]2O)C[C@@H]2O[C@](O)(C[C@@H](O)C[C@@H](O)[C@H](O)CC[C@@H](O)C[C@@H](O)CC(=O)O[C@H]1C)C[C@H](O)[C@H]2C(=O)O [AMPHOTERICIN B], which IC50 (Candida albicans [3]) is on record?
**A.** Its IC50 is 0.08 µg/mL (≈ 0.0866 µM).

**Q.** With CC(C)C[C@@H]1NC(=O)[C@H](C)NC(=O)[C@H](Cc2c[nH]c3ccccc23)NC(=O)[C@@H]2CCCN2C(=O)[C@H](CO)NC(=O)[C@H](C(C)C)NC(=O)[C@H](CC(C)C)NC1=O [INTEGERRIMIDE B] (cyclo(ALLVSPW)) as the compound, how does the inhibition at 50 µM (Capan-2) read?
**A.** Its inhibition at 50 µM is 20%.

**Q.** And the Activity (Homo sapiens)?
**A.** The Activity was “inactive”.

**Q.** And the Activity (IPC-298 [4])?
**A.** The Activity was 40%.

**Q.** What about the Activity (IPC-298 [5]) of the same compound?
**A.** Its Activity is “inactive”.

**Q.** What about the Activity [6] of the same compound?
**A.** Its Activity is “Non-toxic”.

**Q.** What about the Activity [7] of the same compound?
**A.** The Activity was “Non-toxic”.

**Q.** What about the Activity (Candida albicans [8]) of the same compound?
**A.** The Activity was “inactive”.

**Q.** And the Activity (Human alphaherpesvirus 1 [9])?
**A.** The Activity was “inactive”.

**Q.** What about the Activity (IPC-298 [10]) of the same compound?
**A.** The Activity was “inactive”.

**Q.** And the Activity (Gallus gallus [11])?
**A.** Its Activity is “Active”.

**Q.** What about the Activity (Plasmodium falciparum) of the same compound?
**A.** The Activity was “inactive”.

**Q.** For CC(C)C[C@@H]1NC(=O)CNC(=O)[C@H](Cc2c[nH]c3ccccc23)NC(=O)[C@@H]2CCCN2C(=O)[C@H]([C@@H](C)O)NC(=O)[C@H](CC(C)C)NC(=O)[C@H](CC(C)C)NC1=O [INTEGERRIMIDE A] (cyclo(GLLLTPW)), which inhibition at 50 µM (Capan-2) is on record?
**A.** Its inhibition at 50 µM is 30%.

**Q.** And the Activity (Homo sapiens)?
**A.** Its Activity is “inactive”.

**Q.** And the Activity (IPC-298 [4])?
**A.** Its Activity is 40%.

**Q.** And the Activity (IPC-298 [5])?
**A.** Its Activity is “inactive”.

**Q.** And the Activity [6]?
**A.** The Activity was “Non-toxic”.

**Q.** And the Activity [7]?
**A.** Its Activity is “Non-toxic”.

**Q.** What about the Activity (Candida albicans [8]) of the same compound?
**A.** The Activity was “inactive”.

**Q.** What about the Activity (Human alphaherpesvirus 1 [9]) of the same compound?
**A.** Its Activity is “inactive”.

**Q.** And the Activity (IPC-298 [10])?
**A.** The Activity was “inactive”.

**Q.** And the Activity (Gallus gallus [11])?
**A.** The Activity was “Active”.

**Q.** What about the Activity (Gallus gallus [12]) of the same compound?
**A.** The Activity was “Active”.

**Q.** What about the Activity (Plasmodium falciparum) of the same compound?
**A.** The Activity was “inactive”.

**Q.** Which MIC [1] does the source give for CO[C@H]1/C=C/O[C@@]2(C)Oc3c(C)c(O)c4c(O)c(c(/C=N/N5CCN(C)CC5)c(O)c4c3C2=O)NC(=O)/C(C)=C\C=C\[C@H](C)[C@H](O)[C@@H](C)[C@@H](O)[C@@H](C)[C@H](OC(C)=O)[C@@H]1C [RIFAMPIN] here?
**A.** Its MIC is 0.0023 µg/mL (≈ 0.00279 µM).
